Screens from PubChem BioAssay.
This is a sample that favours compounds with a hit; in the whole collection about 3% have one here.
HSF1_activator: increases HSF-1 driven luciferase reporter signal; NIH3T3-HGL HSF-1 luciferase reporter, MG132, 8 h; 100% = twice DMSO control signal; activation, % at 9 µM; hit rate 1.7% among 300,000;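 active = mean replicate activation of at least 50% with a set share of replicates each reaching 50%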;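 also: 0% = median of the neutral control wells and 100% = twice that signal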
Glyco_luc_inh: N-linked glycosylation inhibition; reporter increase, % at 12.5 µM; hit rate 0.23% among 360,000; D54 ERlucT glycosylation luciferase reporter, 24 h; percent of 100 nM tunicamycin response;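 active = mean luciferase reporter signal, scaled so untreated is 0 and the glycosylation-blocking control 100, at or above a set limit in every replicate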;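 also: luciferase carries N-glycosylation sites so blocking glycosylation raises the light; 0% = median of neutral control wells and 100% = median of 100 nM tunicamycin wells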
T_cruzi_repl: T. cruzi replication inhibition | T. cruzi beta-gal in NIH3T3, luminescence, 90 h | inhibition, % (concentration not given with the values) | hit rate 1.4% among 300,000 | AID 1885;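 active = mean inhibition across valid replicates above about 55%, limit read from the data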;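 also: signal also drops with host cell toxicity which is not excluded here; 0% = plate median of DMSO wells and 100% = zero luminescence signal; higher percent means less beta-gal luminescence so fewer parasites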
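Incubation – ≥90 h infection period, 3 h prior cell attachment · System – NIH/3T3 fibroblasts plus reporter T. cruzi · Doses – compound pinned at 50 nL/well, DMSO · Read-out basis – percent inhibition of parasite-derived β-gal signal · Signal – luminescent β-galactosidase signal after 60 min lysis · Also added – 5000 T. cruzi trypomastigotes/well · Medium – Low-serum DMEM with 2% FBS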
PvdQ_inh: P. aeruginosa PvdQ acylase inhibition; purified PvdQ acylase, fluorescence plate reader; inhibition, % at 10 µM; hit rate 0.063% among 340,000; in the data active = inhibition above about 30%, passing the limit was not always enough;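 also: 0% = vehicle neutral wells and 100% = reference inhibitor wells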
CaV13_FRET_inh: Disruptors of the CACNA1D IQ motif to Ca2+-dependent inactivation inhibitor domain association, primary screening, Förster resonance energy transfer in intact living …; hit rate 0.098% among 340,000; AID 743397; HEK cells, CFP/YFP FRET ICDI-IQ, plate reader, 10 min; percent FRET-ratio fall versus neutral wells; inhibition, % at 12.3 µM;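 active = mean replicate inhibition of at least 30% and at least 1% of replicates passing that level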;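 also: 0% = median of the neutral control wells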
PfHsp90_set2: growth inhibition of yeast expressing Plasmodium Hsp90; S. cerevisiae expressing PfHsp90, BacTiter-Glo ATP, 48 h; yeast lacking PDR1 and PDR3 efflux regulators; inhibition, % at 9.4 µM; hit rate 0.32% among 310,000; AID 504621;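 active = every replicate shows inhibition above about 80%, whatever the replicate mean, limit read from the data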;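 also: 0% = DMSO neutral controls and 100% = 20 µM radicicol positive controls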
* = called active by the depositor; / = no result shown.

SMILES HSF1_activator Glyco_luc_inh T_cruzi_repl PvdQ_inh CaV13_FRET_inh PfHsp90_set2
Cc1ccc(-n2cc(CNCCc3cscn3)c(-c3ccc(F)cc3)n2)cc1 7 0 34 -8 -3 2
Cc1cc(C(=O)CSc2nc3ccccc3o2)c(C)n1C1CC1 63* -2 5 -18 -4 /
CC(=O)Nc1ccc(N=Cc2c(O)c3ccccc3oc2=O)cc1 63* -1 -12 7 -18 -12
Cc1onc(-c2ccc(Cl)cc2)c1-c1ccnc(SCC(=O)Nc2cc(Cl)cc(Cl)c2)n1 8 0 59* -10 -20 1
Cc1cc(C)c2nc(N(CCCN(C)C)C(=O)c3ccc(S(=O)(=O)N4CCCCCC4)cc3)sc2c1 -3 -5 54 5 -5 19
CN(c1cccnc1)c1ccc(NC(=O)Cc2c[nH]c3ccccc23)cc1-c1ccc(C(C)(C)C)cc1 / / / / -2 /
Nc1ccc2ccc(N)cc2c1 / / / / -13 /
S=C(N/N=C/c1ccc(Br)cc1)N1CCCCC1 55* -4 2 4 -5 13
COC(=O)C1=CN(c2ccc(OC)cc2)C=C(C(=O)OC)C1c1ccc([N+](=O)[O-])cc1 18 -4 60* 9 / -1
